# Reference: ChEMBL document CHEMBL1134621, “Discovery of 4-[(Z)-(4-bromophenyl)- (ethoxyimino)methyl]-1'-[(2,4-dimethyl-3- pyridinyl)carbonyl]-4'-methyl-1,4'- bipiperidine N-oxide (SCH 351125): an orally bioavailable human CCR5 antagonist for the treatment of HIV infection” (J Med Chem, 2001)
# pIC50, pKi: −log10 of the molar value.
# Key:
# Rattus norvegicus [1] = test: Area under curve (0-6 hr) value in rat at a concentration of 10 mg/kg after peroral administration.; type: ADME, organism-based; parameters: time < 6 hr, dose 10 mg/kg, route oral; settings: in vivo, po
# [2] = biological target: C-C chemokine receptor type 5 (Homo sapiens, UniProt P51681); test: Inhibition of RANTES binding to C-C chemokine receptor type 5
# [3] = system: Human immunodeficiency virus 1; test: microbe, parasite or virus in culture; type: functional, organism-based; settings: Human immunodeficiency virus 1, U-87 MG
# Rattus norvegicus [4] = test: Area under curve (0-6 hr) value in rat at a concentration of 10 mg/kg, peroral administration.; type: ADME, organism-based; parameters: time < 6 hr, dose 10 mg/kg, route oral; settings: in vivo, po
# Rattus norvegicus [5] = test: Oral bioavailability was evaluated in rat at a dose of 10 mg/kg; type: ADME, organism-based; settings: in vivo
# How it was run: (§1)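 Rat pharmacokinetics using the amorphous tartrate salt. Dosing was 10 mg/kg iv in 20% hydroxypropyl-β-cyclodextrin and 10 mg/kg po in 0.4% methylcellulose. […] Oral bioavailability was derived by comparing oral with iv exposure.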
# Rattus norvegicus [6] = test: In vivo pharmacokinetic parameter, Area under curve (AUC) was measured in rat after 10 mg/kg iv administration; type: ADME, organism-based; parameters: dose 10 mg/kg, route intravenous; how it was run: as §1
# [7] = In vivo pharmacokinetic parameter, half-life (t1/2) was measured in rat after 10 mg/kg iv administration; type: ADME, organism-based; parameters: dose 10 mg/kg, route intravenous; how it was run: as §1
# Canis familiaris [8] = test: Oral bioavailability was evaluated in dog at a dose of 3 mg/kg; settings: in vivo
# [9] = Oral bioavailability was evaluated in monkey at a dose of 2 mg/kg; settings: simiiformes, in vivo
# [10] = In vivo pharmacokinetic parameter, half-life (t1/2) was measured in dog after 1 mg/kg iv administration
# [11] = as above; remark: listed apart in the source
# [12] = In vivo pharmacokinetic parameter, half-life (t1/2) was measured in monkey after 2 mg/kg iv administration; settings: simiiformes
# Canis familiaris [13] = test: In vivo pharmacokinetic parameter, Area under curve (AUC) was measured in dog after 1 mg/kg iv administration
# [14] = In vivo pharmacokinetic parameter, Area under curve (AUC) was measured in monkey after 2 mg/kg iv administration; settings: simiiformes
# Chain of C-C chemokine receptor type 5 (P51681 whole entry): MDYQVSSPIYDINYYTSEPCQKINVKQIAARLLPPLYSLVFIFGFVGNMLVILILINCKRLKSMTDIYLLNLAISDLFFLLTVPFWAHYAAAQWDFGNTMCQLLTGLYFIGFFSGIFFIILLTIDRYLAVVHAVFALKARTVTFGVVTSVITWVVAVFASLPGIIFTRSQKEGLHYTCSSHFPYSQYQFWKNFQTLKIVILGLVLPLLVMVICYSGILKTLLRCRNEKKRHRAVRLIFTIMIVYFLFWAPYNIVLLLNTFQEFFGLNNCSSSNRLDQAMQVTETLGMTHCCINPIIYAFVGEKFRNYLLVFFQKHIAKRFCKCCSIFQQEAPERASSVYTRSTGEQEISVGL
AUC 0-6h (Rattus norvegicus [1]) [ng·h/mL],pKi [2],pIC50 [3],Structure (SMILES),further results
610,8.47,9.22,CO/N=C(\c1ccc(Br)cc1)C1CCN(C2(C)CCN(C(=O)c3c(N)cccc3Cl)CC2)CC1,–
2100,8.96,9.70,CCO/N=C(\c1ccc(Br)cc1)C1CCN(C2(C)CCN(C(=O)c3c(C)ccnc3C)CC2)CC1,–
2400,7.74,8.25,CO/N=C(\c1ccc(Br)cc1)C1CCN(C2(C)CCN(C(=O)c3c(C)cc[n+]([O-])c3C)CC2)CC1,–
–,7.27,7.89,Cc1cccc(C)c1C(=O)N1CCC(C)(N2CCC(C(=O)c3ccc(Br)cc3)CC2)CC1,–
–,7.18,8.00,Cc1cccc(C)c1C(=O)N1CCC(C)(N2CCC(Cc3ccc(Br)cc3)CC2)CC1,AUC 0-6h (Rattus norvegicus [4]): 40 ng·h/mL
3000,–,8.40,CO/N=C(\c1ccc(Br)cc1)C1CCN(C2(C)CCN(C(=O)c3c(C)cccc3O)CC2)CC1,–
–,7.54,–,Cc1cccc(C)c1C(=O)N1CCC(C)(N2CCC(Oc3ccc(Br)cc3)CC2)CC1,–
–,7.18,–,COc1ccc(S(=O)(=O)c2ccc(CC3CCN(C4CCN(C(=O)c5ccc(F)c6ccccc56)CC4)CC3)cc2)cc1,–
1300,8.35,9.30,CO/N=C(\c1ccc(Br)cc1)C1CCN(C2(C)CCN(C(=O)c3c(C)cccc3N)CC2)CC1,–
1400,8.70,8.92,CO/N=C(/c1ccc(Br)cc1)C1CCN(C2CCN(C(=O)c3c(C)cccc3C)CC2)CC1,–
1200,7.60,8.55,CO/N=C(/c1ccc(Br)cc1)C1CCN(C2(C)CCN(C(=O)c3c(C)cccc3C)CC2)CC1,–
2100,–,8.82,CON=C(c1ccc(Br)cc1)C1CCN(C2(C)CCN(C(=O)c3c(C)cccc3C)CC2)CC1,–
150,–,8.26,Cc1cccc(C)c1C(=O)N1CCC(C)(N2CCC(Nc3ccc(Br)cc3)CC2)CC1,–
1900,8.96,9.30,CO/N=C(\c1ccc(Br)cc1)C1CCN(C2(C)CCN(C(=O)c3c(C)ccnc3C)CC2)CC1,–
1000,8.74,8.89,CCO/N=C(\c1ccc(Br)cc1)C1CCN(C2(C)CCN(C(=O)c3c(C)cccc3C)CC2)CC1,–
–,7.32,8.04,CCO/N=C(/c1ccc(Br)cc1)C1CCN(C2(C)CCN(C(=O)c3c(C)cccc3C)CC2)CC1,–
6500,8.68,9.22,CCO/N=C(\c1ccc(Br)cc1)C1CCN(C2(C)CCN(C(=O)c3c(C)cc[n+]([O-])c3C)CC2)CC1 [ANCRIVIROC],BA (Rattus norvegicus [5]): 63%; AUC (Rattus norvegicus [6]): 13000 ng·h/mL; half-life [7]: 5 h; BA (Canis familiaris [8]): 92%; BA [9]: 52%; half-life [10]: 10 h; half-life [11]: 10 h; half-life [12]: 6 h; AUC (Canis familiaris [13]): 2800 ng·h/mL; AUC [14]: 7400 ng·h/mL
